{"data": "Results collected from several papers", "COQ8A": "Atypical kinase COQ8A, mitochondrial (COQ8A, Homo sapiens, UniProt Q8NI60)", "ATP2A1": "Sarcoplasmic/endoplasmic reticulum calcium ATPase 1 (ATP2A1, Oryctolagus cuniculus, UniProt P04191)", "NR3C2": "Mineralocorticoid receptor (NR3C2, Homo sapiens, UniProt P08235)", "PIK3CD": "Phosphatidylinositol 4,5-bisphosphate 3-kinase catalytic subunit delta isoform (PIK3CD, Homo sapiens, UniProt O00329)", "NTSR1": "Neurotensin receptor type 1 (NTSR1, Homo sapiens, UniProt P30989)", "note": "Protocols differ between the studies behind these lines."}
{"SMILES": "CC1(C)CCC(CN2CCN(c3ccc(C(=O)NS(=O)(=O)c4ccc(NCC5CCOCC5)c([N+](=O)[O-])c4)c(Oc4cnc5[nH]ccc5c4)c3)CC2)=C(c2ccc(Cl)cc2)C1", "target": "COQ8A", "test": "ligand displacement, TR-FRET", "endpoint": "IC50", "result": "6.11 µM"}
{"SMILES": "CC(C)(C)OC(=O)N1CCN(Cc2ccn(Cc3ccc(Cl)cc3)c(=O)c2O)CC1", "target": "Lysine-specific demethylase 4E (KDM4E, Homo sapiens, UniProt B2RXH2)", "test": "enzyme activity, inhibitor, AlphaScreen", "endpoint": "IC50", "result": "6.18 µM"}
{"SMILES": "COc1cc(/C=C/C(O)=C/C(=O)/C=C/c2ccc(O)cc2)ccc1O", "target": "ATP2A1", "test": "binding, fluorescence", "conditions": "pH 7.2", "endpoint": "Kd", "result": "8 µM"}
{"SMILES": "C[C@]12CCC(=O)C=C1CC[C@@H]1[C@@H]2[C@@H](O)C[C@@]2(C=O)[C@H]1CC[C@]2(O)C(=O)CO", "target": "NR3C2", "test": "reporter gene, agonist, luciferase", "endpoint": "EC50", "result": "0.0196 µM"}
{"SMILES": "Cc1nc(N(C)c2ccc3c(c2)/C(=C/c2ccccc2Cl)C(=O)N3C)c2ccccc2n1", "target": "PIK3CD", "test": "enzyme activity, inhibitor, ADP detection", "endpoint": "IC50", "result": "> 1 µM"}
{"SMILES": "NC(=O)c1ncc(N2CCCCC2)nc1Nc1ccc(C2CCN(C[C@H]3CCN(c4ccc5c(c4)C(=O)N(C4CCC(=O)NC4=O)C5=O)C3)CC2)cc1 (stereo partly shown)", "target": "Tyrosine-protein kinase BTK (BTK, Homo sapiens, UniProt Q06187, T474I)", "test": "binding, SPR", "endpoint": "Kd", "result": "0.018 µM"}
{"SMILES": "Cc1nc(Nc2ccc3c(c2)/C(=C/c2ccccc2C)C(=O)N3)c2ccccc2n1", "target": "PIK3CD", "test": "enzyme activity, inhibitor, ADP detection", "endpoint": "IC50", "result": "0.126 µM"}
{"SMILES": "Cc1ccc(Nc2nc3nonc3nc2Nc2cccc(C(F)(F)F)c2)cc1Cl", "target": "COQ8A", "test": "ligand displacement, TR-FRET", "endpoint": "IC50", "result": "0.97 µM"}
{"SMILES": "C[C@]12CCC(=O)C=C1CC[C@@H]1[C@@H]2[C@@H](O)C[C@]2(CO)[C@@H](C(=O)CO)CC[C@@H]12", "target": "NR3C2", "test": "reporter gene, agonist, luciferase", "endpoint": "EC50", "result": "0.056 µM"}
{"SMILES": "COc1cc2ncnc(N(C)c3ccc4c(c3)/C(=C/c3ccccc3)C(=O)N4C)c2cc1OC (mixture of isomers)", "target": "PIK3CD", "test": "enzyme activity, inhibitor, ADP detection", "endpoint": "IC50", "result": "0.416 µM"}
{"SMILES": "COc1ccccc1C1CCN(c2nc(C3CC3)nc3ccc(N4CCC(N(C)C)C4)cc23)CC1 (stereo not shown)", "target": "NTSR1", "test": "β-arrestin recruitment, agonist", "endpoint": "EC50", "result": "~65700 µM"}
{"SMILES": "COc1cc(/C=C/C(=O)CC(=O)/C=C/c2ccc(O)c(OC)c2)ccc1O", "target": "ATP2A1", "test": "binding, fluorescence", "conditions": "pH 7.2", "endpoint": "Kd", "result": "6.8 µM"}
{"SMILES": "CCc1ccc(NC(=O)CSc2nc(-c3cccc(OC)c3)nc3c2Cc2c(CO)cnc(C)c2O3)cc1", "target": "COQ8A", "test": "ligand displacement, TR-FRET", "endpoint": "IC50", "result": "2.17 µM"}
{"SMILES": "COc1cc2ncnc(Nc3ccc4c(c3)/C(=C/c3ccccc3)C(=O)N4)c2cc1OC", "target": "PIK3CD", "test": "enzyme activity, inhibitor, ADP detection", "endpoint": "IC50", "result": "0.7 µM"}
{"SMILES": "Cc1noc(C)c1Cc1ccc(C(=O)N2CCc3c(nc4cc(-c5ccccc5)[nH]n4c3=O)C2)o1", "target": "COQ8A", "test": "ligand displacement, TR-FRET", "endpoint": "IC50", "result": "0.49 µM"}
{"SMILES": "COc1cc2ncnc(Nc3ccc4c(c3)/C(=C/c3cccc(Cl)c3)C(=O)N4C)c2cc1OC", "target": "PIK3CD", "test": "enzyme activity, inhibitor, ADP detection", "endpoint": "IC50", "result": "0.628 µM"}
{"SMILES": "COc1ccccc1C1CCN(c2nc(C3(F)CC3)nc3ccc(N(C)CCN4CCOCC4)cc23)CC1", "target": "NTSR1", "test": "β-arrestin recruitment, agonist", "endpoint": "EC50", "result": "7.46 µM"}
{"SMILES": "CCCn1nc(C)c(-c2cc(C(=O)N3CCc4nc5cc(-c6ccccc6)[nH]n5c(=O)c4C3)[nH]n2)c1C", "target": "COQ8A", "test": "ligand displacement, TR-FRET", "endpoint": "IC50", "result": "1.72 µM"}
{"SMILES": "C=C[C@@]1(C)CC(=O)[C@]2(O)[C@@]3(C)[C@@H](O)CCC(C)(C)[C@@H]3[C@H](O)[C@H](OC(C)=O)[C@@]2(C)O1", "target": "Adenylate cyclase type 5 (ADCY5, Homo sapiens, UniProt O95622)", "test": "cAMP, agonist, TR-FRET", "endpoint": "EC50", "result": "10 µM"}
